Active and inactive are the calls of the source. The calls are words filed in the database; no cut-off is given here.
What was measured:
[1] = Cytotoxicity against human MIA cells assessed as growth inhibition at 100 uM measured after 72 hrs by MTT assay; type: functional; details: read-out: GI
[2] = Cytotoxicity against human SJ-G2 cells assessed as growth inhibition at 100 uM measured after 72 hrs by MTT assay; type: functional; details: SJ-G2, 72 h, read-out: GI
DU-145 [3] = assay: Cytotoxicity against human DU145 cells assessed as growth inhibition at 100 uM measured after 72 hrs by MTT assay; type: functional; details: DU-145, 72 h, read-out: GI
[4] = Cytotoxicity against human BE(2)-C cells assessed as growth inhibition at 100 uM measured after 72 hrs by MTT assay; type: functional; details: read-out: GI
A-431 [5] = assay: Cytotoxicity against human A431 cells assessed as growth inhibition at 100 uM measured after 72 hrs by MTT assay; type: functional; details: A-431, 72 h, read-out: GI
A2780 [6] = assay: Cytotoxicity against human A2780 cells assessed as growth inhibition at 100 uM measured after 72 hrs by MTT assay; type: functional; details: A2780, 72 h, read-out: GI
[7] = Cytotoxicity against human H460 cells assessed as growth inhibition at 100 uM measured after 72 hrs by MTT assay; type: functional; details: NCI-H460, 72 h, read-out: GI
SW480 [8] = assay: Cytotoxicity against human SW480 cells assessed as growth inhibition at 100 uM measured after 72 hrs by MTT assay; type: functional; details: SW480, 72 h, read-out: GI
MCF7 [9] = assay: Cytotoxicity against human MCF7 cells assessed as growth inhibition at 100 uM measured after 72 hrs by MTT assay; type: functional; details: MCF7, 72 h, read-out: GI
HT-29 [10] = assay: Cytotoxicity against human HT-29 cells assessed as growth inhibition at 100 uM measured after 72 hrs by MTT assay; type: functional; details: HT-29, 72 h, read-out: GI
[11] = Cytotoxicity against human SJ-G2 cells assessed as growth inhibition measured after 72 hrs by MTT assay; type: functional; details: SJ-G2, 72 h
Procedure, shortened: (§1)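 Cells in log phase were seeded in duplicate at 2500–4000 cells/well in supplemented DMEM (37 °C, 5% CO2). Drug from a 40 mM DMSO stock was added on day 0, 24 h post-plating. Read-out was MTT absorbance at 540 nm after 72 h.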

[12] = Cytotoxicity against human MIA cells assessed as growth inhibition measured after 72 hrs by MTT assay; type: functional; procedure, shortened: as §1
DU-145 [13] = assay: Cytotoxicity against human DU145 cells assessed as growth inhibition measured after 72 hrs by MTT assay; type: functional; details: DU-145, 72 h; procedure, shortened: as §1
[14] = Cytotoxicity against human BE(2)-C cells assessed as growth inhibition measured after 72 hrs by MTT assay; type: functional; procedure, shortened: as §1
[15] = Cytotoxicity against human H460 cells assessed as growth inhibition measured after 72 hrs by MTT assay; type: functional; details: NCI-H460, 72 h; procedure, shortened: as §1
A-431 [16] = assay: Cytotoxicity against human A431 cells assessed as growth inhibition measured after 72 hrs by MTT assay; type: functional; details: A-431, 72 h; procedure, shortened: as §1
MCF7 [17] = assay: Cytotoxicity against human MCF7 cells assessed as growth inhibition measured after 72 hrs by MTT assay; type: functional; details: MCF7, 72 h; procedure, shortened: as §1
A2780 [18] = assay: Cytotoxicity against human A2780 cells assessed as growth inhibition measured after 72 hrs by MTT assay; type: functional; details: A2780, 72 h; procedure, shortened: as §1
HT-29 [19] = assay: Cytotoxicity against human HT-29 cells assessed as growth inhibition measured after 72 hrs by MTT assay; type: functional; details: HT-29, 72 h; procedure, shortened: as §1
SW480 [20] = assay: Cytotoxicity against human SW480 cells assessed as growth inhibition measured after 72 hrs by MTT assay; type: functional; details: SW480, 72 h; procedure, shortened: as §1
[21] = Cytotoxicity against mouse SMA cells assessed as growth inhibition measured after 72 hrs by MTT assay
[22] = Cytotoxicity against mouse SMA cells assessed as growth inhibition at 100 uM measured after 72 hrs by MTT assay; details: read-out: GI
SJ-G2 = assay: Cytotoxicity against human SJ-G2 cells assessed as growth inhibition at 25 uM measured after 72 hrs by MTT assay; type: functional, cell-based
Procedure, shortened: (§2)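 Log-phase cells were plated in duplicate at 2500–4000 cells/well in DMEM with 10% FBS, glutamine and antibiotics, at 37 °C under 5% CO2. Drug was added 24 h after plating from a 40 mM DMSO stock, to a final 25 μM. After 72 h exposure, MTT was read at 540 nm and % growth inhibition was calculated, with 100% meaning total growth inhibition.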

[23] = Cytotoxicity against human MIA cells assessed as growth inhibition at 25 uM measured after 72 hrs by MTT assay; type: functional; details: read-out: GI; procedure, shortened: as §2
BE(2)-C = assay: Cytotoxicity against human BE(2)-C cells assessed as growth inhibition at 25 uM measured after 72 hrs by MTT assay; type: functional; procedure, shortened: as §2
A-431 [24] = assay: Cytotoxicity against human A431 cells assessed as growth inhibition at 25 uM measured after 72 hrs by MTT assay; type: functional, cell-based; procedure, shortened: as §2
DU-145 [25] = assay: Cytotoxicity against human DU145 cells assessed as growth inhibition at 25 uM measured after 72 hrs by MTT assay; type: functional, cell-based; procedure, shortened: as §2
A2780 [26] = assay: Cytotoxicity against human A2780 cells assessed as growth inhibition at 25 uM measured after 72 hrs by MTT assay; type: functional; procedure, shortened: as §2
NCI-H460 = assay: Cytotoxicity against human H460 cells assessed as growth inhibition at 25 uM measured after 72 hrs by MTT assay; type: functional, cell-based; procedure, shortened: as §2
SW480 [27] = assay: Cytotoxicity against human SW480 cells assessed as growth inhibition at 25 uM measured after 72 hrs by MTT assay; type: functional; procedure, shortened: as §2
MCF7 [28] = assay: Cytotoxicity against human MCF7 cells assessed as growth inhibition at 25 uM measured after 72 hrs by MTT assay; type: functional; details: MCF7, 72 h, read-out: GI; procedure, shortened: as §2
HT-29 [29] = assay: Cytotoxicity against human HT-29 cells assessed as growth inhibition at 25 uM measured after 72 hrs by MTT assay; type: functional, cell-based; procedure, shortened: as §2
SMA = assay: Cytotoxicity against mouse SMA cells assessed as growth inhibition at 25 uM measured after 72 hrs by MTT assay

## N#C/C(=C\c1ccc(Cl)cc1)C(=O)c1ccc[nH]1
[1]
  inhibition of growth at 100 µM: 31%
[2]
  inhibition of growth at 100 µM: 31%
DU-145 [3]
  inhibition of growth at 100 µM: 31%
[4]
  inhibition of growth at 100 µM: 31%
A-431 [5]
  inhibition of growth at 100 µM: 31%
A2780 [6]
  inhibition of growth at 100 µM: 31%
[7]
  inhibition of growth at 100 µM: 31%
SW480 [8]
  inhibition of growth at 100 µM: 31%
MCF7 [9]
  inhibition of growth at 100 µM: 31%
HT-29 [10]
  inhibition of growth at 100 µM: 31%
[11]
  GI50: 37 µM
[12]
  GI50: 48 µM
DU-145 [13]
  GI50: 61 µM
[14]
  GI50: 34 µM
[15]
  GI50: 43 µM
A-431 [16]
  GI50: 52 µM
MCF7 [17]
  GI50: 27 µM
A2780 [18]
  GI50: 35 µM
HT-29 [19]
  GI50: 36 µM
SW480 [20]
  GI50: 34 µM
[21]
  GI50: 38 µM
[22]
  inhibition of growth at 100 µM: 31%

## COc1ccc(CNC(=O)/C(C#N)=C/c2cc3ccccc3o2)cc1
SJ-G2
  growth inhibition (GI): inactive
[23]
  inhibition of growth at 25 µM: 34%
BE(2)-C
  growth inhibition (GI): inactive
A-431 [24]
  growth inhibition (GI): inactive
DU-145 [25]
  growth inhibition (GI): inactive
A2780 [26]
  growth inhibition (GI): inactive
NCI-H460
  growth inhibition (GI): inactive
SW480 [27]
  growth inhibition (GI): inactive
MCF7 [28]
  inhibition of growth at 25 µM: 40%
HT-29 [29]
  growth inhibition (GI): inactive
SMA
  growth inhibition (GI): inactive
